The nature of series [1]: Antifilarial activity against Brugia malayi microfilariae isolated from peritoneal cavity of infected Meriones unguiculatus assessed as loss of motility at 500 uM incubated for 48 hrs by microscopy. It counts as functional. In outline: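 Jird peritoneal Mf washed in RPMI 1640 with gentamycin, penicillin and streptomycin, then held 1 h at 37°C on dishes to remove exudate cells. About 300 Mf in 0.9% saline exposed to compound with shaking at 37°C, 30 min, 150 rpm. 100 Mf per well, in triplicate, then 48 h at 37°C in 5% CO2 in RPMI. Stocks were 2 mM in DMSO; vehicle control 1% DMSO. Motility scored by microscopy; mean ± SEM % loss of motility.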

A short description of series [2]: Cytotoxicity against human PBMC after 48 hrs by trypan blue exclusion assay. It counts as toxicity, cell-based. Particulars: PBMC (peripheral blood mononuclear cells), read-out: LD50. In outline:
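Human PBMCs came from healthy donors' venous blood by histopaque-1077 density separation. Cells were washed in RPMI 1640 with 2 mM L-glutamine and resuspended in RPMI with 10% FBS at 1x10^5 cells/ml. Trypan blue exclusion followed the procedure adapted from the microfilarial motility assay. LD50 was taken as the dose giving 50% cytotoxicity.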

Another series relates to Brugia malayi. The series is described as follows: Induction of apoptosis in Brugia malayi microfilariae isolated from peritoneal cavity of infected Meriones unguiculatus after 48 hrs by acridine orange/ethidium bromide dual staining based epifluorescence microscopy. Format: functional. In a few lines:
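Mf, control or treated for 48 h, washed and resuspended in cold PBS. Dye mix of 100 µg/mL AO and 100 µg/mL EB in PBS added. Viewed by epifluorescence microscopy with 480/30 nm excitation; green nuclei scored as live, orange/red as apoptotic or dead. Staurosporine was the positive control and untreated Mf the negative control.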

Series [3] is described as follows: Antifilarial activity against Brugia malayi microfilariae isolated from peritoneal cavity of infected Meriones unguiculatus assessed as loss of motility incubated for 48 hrs by microscopy. It counts as functional. In outline: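 Jird peritoneal Mf cleaned of exudate cells by 1 h adherence at 37°C. Exposed to compound over 1–100 µM final with shaking at 37°C, 30 min, 150 rpm in 0.9% saline. Washed, plated at 100 Mf per well in RPMI, triplicate wells, then 48 h at 37°C in 5% CO2. Vehicle control 1% DMSO. Loss of motility read by microscopy; experiment repeated three times; IC50 calculated.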

pIC50: −log10 of the molar value. Active and inactive are the calls of the source. No cut-off for these calls is given here.

Turning to `CN(C)c1ccc(/C=C/C(=O)c2ccc(NS(=O)(=O)c3ccccc3)cc2)cc1`, the Activity in series [1] was found to be 3.75%.

As a reminder, the pIC50 is the negative decadic logarithm of the IC50, by convention in mol/L. Regarding `Cc1ccc(S(=O)(=O)Nc2ccc(C(=O)/C=C/c3ccccc3)cc2)cc1`, the CC50 at 48 h in series [2] is 335 µM. In addition, in the series on Brugia malayi, the outcome was Active. In addition, the pIC50 in series [3] was 5.01. In addition, the Activity in series [1] is 100%.

As to `COc1ccc(/C=C/C(=O)c2ccc(NS(C)(=O)=O)cc2)cc1`, in series [2], the CC50 at 48 h stood at 194 µM. Further, the result in the series with Brugia malayi was Active. For the same compound, the pIC50 in series [3] is 4.22. In addition, in series [1], the Activity amounted to 100%.

In the case of `Cc1ccc(S(=O)(=O)Nc2ccc(C(=O)/C=C/c3ccc(-c4ccccc4)cc3)cc2)cc1`, the Activity in series [1] was 6.24%.

In the case of `Cc1ccc(/C=C/C(=O)c2ccc(NS(=O)(=O)c3ccccc3)cc2)cc1`, the Activity in series [1] was found to be 6.34%.

Regarding `O=C(/C=C/c1ccc([N+](=O)[O-])cc1)c1ccc(NS(=O)(=O)c2ccccc2)cc1`, the outcome in the series on Brugia malayi was Active. Also, in series [1], the Activity was determined as 100%.

Consider `COc1ccc(/C=C/C(=O)c2ccc(NS(=O)(=O)c3ccc(C)cc3)cc2)cc1`, for which the Activity in series [1] was 82.7%.

Turning to `O=C(/C=C/c1ccccc1Br)c1ccc(NS(=O)(=O)c2ccccc2)cc1`, the Activity in series [1] stood at 13.4%.

With `O=C(/C=C/c1ccc(Br)cc1)c1ccc(NS(=O)(=O)c2ccccc2)cc1`, in series [2], the CC50 at 48 h turned out to be 265 µM. For the same compound, the result in the series on Brugia malayi was Active. Moreover, the pIC50 in series [3] was 4.15. The Activity in series [1] was 100%.

Consider `O=C(/C=C/c1ccc(F)cc1)c1ccc(NS(=O)(=O)c2ccccc2)cc1`, for which, in series [2], the CC50 at 48 h was 217 µM. Also, in the series with Brugia malayi, the result was Active. Further, the pIC50 in series [3] is 5.35. Besides, the Activity in series [1] came to 100%.

For `Cc1ccc(S(=O)(=O)Nc2ccc(C(=O)/C=C/c3ccccc3Br)cc2)cc1`, the Activity in series [1] amounted to 3.04%.

Take `O=C(/C=C/c1ccco1)c1ccc(NS(=O)(=O)c2ccccc2)cc1`: the Activity in series [1] is 8.11%.

As to `O=C(/C=C/c1ccccc1Cl)c1ccc(NS(=O)(=O)c2ccccc2)cc1`, the Activity in series [1] was 33.3%.

Consider `Cc1ccc(/C=C/C(=O)c2ccc(NS(=O)(=O)c3ccc(C)cc3)cc2)cc1`, for which the CC50 at 48 h in series [2] turned out to be 140 µM. The outcome in the series with Brugia malayi was Active. In addition, in series [3], the negative-log IC50 (pIC50) is 5.09. For the same compound, the Activity in series [1] was 100%.

For the compound `COc1ccc(/C=C/C(=O)c2ccc(NS(=O)(=O)c3ccccc3)cc2)cc1`, the Activity in series [1] was found to be 1.81%.

Regarding `O=C(/C=C/c1ccccc1)c1ccc(NS(=O)(=O)c2ccccc2)cc1`, the Activity in series [1] was determined as 4.52%.

As to `CS(=O)(=O)Nc1ccc(C(=O)/C=C/c2ccc([N+](=O)[O-])cc2)cc1`, in series [2], the CC50 at 48 h turned out to be 188 µM. For the same compound, in the series on Brugia malayi, the result was Active. For the same compound, in series [3], the pIC50 was 5.36. Further, the Activity in series [1] came out at 100%.

For the compound `Cc1ccc(S(=O)(=O)Nc2ccc(C(=O)/C=C/c3ccc(Br)cc3)cc2)cc1`, in series [2], the CC50 at 48 h is 220 µM. The outcome with Brugia malayi was Active. Further, the negative logarithm of the IC50 (pIC50) in series [3] was 5.34. Moreover, the Activity in series [1] amounted to 100%.

Turning to `Cc1ccc(S(=O)(=O)Nc2ccc(C(=O)/C=C/c3ccc(O)cc3)cc2)cc1`, the CC50 at 48 h in series [2] worked out at 270 µM. Besides, the result in the series with Brugia malayi was Active. Further, the negative logarithm of the IC50 (pIC50) in series [3] was 4.09. Besides, the Activity in series [1] was 100%.

As for `O=C(/C=C/c1ccc(Cl)cc1)c1ccc(NS(=O)(=O)c2ccccc2)cc1`, in series [2], the CC50 at 48 h is 177 µM. Further, the outcome in the series on Brugia malayi was Active. In addition, the negative-log IC50 (pIC50) in series [3] was 4.77. Besides, the Activity in series [1] turned out to be 100%.

`Cc1ccc(S(=O)(=O)Nc2ccc(C(=O)/C=C/c3cccc(Br)c3)cc2)cc1`: the CC50 at 48 h in series [2] came out at 80 µM. Further, in the series on Brugia malayi, the result was Active. Also, the negative logarithm of the IC50 (pIC50) in series [3] was 4.82. In series [1], the Activity was found to be 100%.

As to `CS(=O)(=O)Nc1ccc(C(=O)/C=C/c2ccccc2)cc1`, the CC50 at 48 h in series [2] turned out to be 134 µM. Also, the result in the series on Brugia malayi was Active. Also, the pIC50 in series [3] is 4.49. Moreover, the Activity in series [1] came out at 100%.

Consider `Cc1ccc(S(=O)(=O)Nc2ccc(C(=O)/C=C/c3ccc(C(C)C)cc3)cc2)cc1`, for which the CC50 at 48 h in series [2] turned out to be 50 µM. Further, in the series on Brugia malayi, the outcome was Active. In addition, the negative logarithm of the IC50 (pIC50) in series [3] was 4.70. In addition, the Activity in series [1] was 100%.

With `O=C(/C=C/c1ccc(Br)s1)c1ccc(NS(=O)(=O)c2ccccc2)cc1`, the Activity in series [1] is 9%.

As for `O=C(/C=C/c1ccc(O)cc1)c1ccc(NS(=O)(=O)c2ccccc2)cc1`, the Activity in series [1] is 5.2%.

For the compound `Cc1ccc(S(=O)(=O)Nc2ccc(C(=O)/C=C/c3ccc(Cl)cc3)cc2)cc1`, the Activity in series [1] is 1.58%.

On to `Cc1ccc(S(=O)(=O)Nc2ccc(C(=O)/C=C/c3ccccc3Cl)cc2)cc1`, for which the Activity in series [1] stood at 4.1%.

These data come from ChEMBL document CHEMBL3870323, “Sulfonamide chalcones: Synthesis and in vitro exploration for therapeutic potential against Brugia malayi” (Eur J Med Chem, 2016).
